In the RNAGym collection of RNA variant scans (doi:10.1002/anie.201605470):

B1: Osa-1-4 twister ribozyme (parent)
chain: CCGCCUAACACUGCCAAUGCCGGUCCCAAGCCCGGAUAAAAGUGGAGGGGGCGG

Variants of: B1
Test: self-cleavage, relative activity (ratio to wild type); higher = more cleavage; co-transcriptional
Summary of the method: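 For each read, cleavage status was taken from whether upstream sequence was present. The reads came from an Oryza sativa twister ribozyme of 54 nucleotides, whose DNA template was synthesised with 97 % wild-type base and 1 % of each other base at the 48 positions downstream of the cleavage site. The template was transcribed in vitro at 37 °C for 2 h with co-transcriptional self-cleavage, and the RNA was reverse-transcribed using a template-switching oligonucleotide, PCR-amplified and deep-sequenced. Relative activity is the fraction cleaved normalised to wild type.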

Variant | self-cleavage
CCGCCUAGCACUGCCAAAGCCGGUCCCAAGCCCGGAUAAAAGUGGAGGGGGCGG | 0.57
CCGCCUAGCACUGCCAACGCCGGUCCCAAGCCCGGAUAAAAGUGGAGGGGGCGG | 0.39
CCGCCUAGCACUGCCAAUGCCGGUCCCAAGCCCGGAUAAAAGUGCAGGGGGCGG | 0.05
CCGCCUAGCACUGCCAAUGCCGGUCCCAAGCCCGGAUAAAAGUGAAGGGGGCGG | 0.09
CCGCCUAGCACUGCCAAUGCCGGUCCCAAGCCCGGAUAAAAGUGUAGGGGGCGG | 0.14
CCGCCUAGCACUGCCAAUGCCGGUCCCAAGCCCGGAUAAAAGUCGAGGGGGCGG | 0.35
CCGCCUAGCACUGCCAAUGCCGGUCCCAAGCCCGGAUAAAAGUAGAGGGGGCGG | 0.39
CCGCCUAGCACUGCCAAUGCCGGUCCCAAGCCCGGAUAAAAGUUGAGGGGGCGG | 0.45
CCGCCUAGCACUGCCAAUGCCGGUCCCAAGCCCGGAUAAAAGUGGAGGGGGCUG | 0.11
CCGCCUAGCACUGCCAAUGCCGGUCCCAAGCCCGGAUAAAAGUGGAGGGGGCAG | 0.16
CCGCCUAGCACUGCCAAUGCCGGUCCCAAGCCCGGAUAAAAGUGGAGGGGGCCG | 0.08
CCGCCUAGCACUGCCAAUGCCGGUCCCAAGCCCGGAUAAAAGUGGAGGUGGCGG | 0.06
CCGCCUAGCACUGCCAAUGCCGGUCCCAAGCCCGGAUAAAAGUGGAGGAGGCGG | 0.08
CCGCCUAGCACUGCCAAUGCCGGUCCCAAGCCCGGAUAAAAGUGGAGGCGGCGG | 0.05
CCGCCUAGCACAGCCAAUGCCGGUCCCAAGCCCGGAUAAAAGUGGAGGGGGCGG | 0.16
CCGCCUAGCACCGCCAAUGCCGGUCCCAAGCCCGGAUAAAAGUGGAGGGGGCGG | 0.12
CCGCCUAGCACGGCCAAUGCCGGUCCCAAGCCCGGAUAAAAGUGGAGGGGGCGG | 0.15
CCGCCUAGCACUGCCAAUGCCGCUCCCAAGCCCGGAUAAAAGUGGAGGGGGCGG | 0.05
CCGCCUAGCACUGCCAAUGCCGUUCCCAAGCCCGGAUAAAAGUGGAGGGGGCGG | 0.06
CCGCCUAGCACUGCCAAUGCCGAUCCCAAGCCCGGAUAAAAGUGGAGGGGGCGG | 0.13
CCGCCUAGCACUGCCAAUGCCGGUCCCAAGCCCGGAUAAAAGUGGAUGGGGCGG | 0.1
CCGCCUAGCACUGCCAAUGCCGGUCCCAAGCCCGGAUAAAAGUGGACGGGGCGG | 0.07
CCGCCUAGCACUGCCAAUGCCGGUCCCAAGCCCGGAUAAAAGUGGAAGGGGCGG | 0.11
CCGCCUAGCACUGCCAAUGCCGGUCCCAAACCCGGAUAAAAGUGGAGGGGGCGG | 0.06
CCGCCUAGCACUGCCAAUGCCGGUCCCAACCCCGGAUAAAAGUGGAGGGGGCGG | 0.07

Variant | self-cleavage
CCGCCUAGCACUGCCAAUGCCGGUCCCAAUCCCGGAUAAAAGUGGAGGGGGCGG | 0.04
CCGCCUAGCACUGCCAAUGCCUGUCCCAAGCCCGGAUAAAAGUGGAGGGGGCGG | 0.15
CCGCCUAGCACUGCCAAUGCCCGUCCCAAGCCCGGAUAAAAGUGGAGGGGGCGG | 0.07
CCGCCUAGCACUGCCAAUGCCGGUCCCAAGCCCUGAUAAAAGUGGAGGGGGCGG | 0.16
CCGCCUAGCACUGCCAAUGCCGGUCCCAAGCCCCGAUAAAAGUGGAGGGGGCGG | 0.13
CCGCCUAGCACUGCCAAUGCCGGUCCCAAGCCCAGAUAAAAGUGGAGGGGGCGG | 0.27
CCGCCUAGCACUGCCAAUGCCGGUCCCAAGCCCGGAUAAAAGUGGAGUGGGCGG | 0.04
CCGCCUAGCACUGCCAAUGCCGGUCCCAAGCCCGGAUAAAAGUGGAGAGGGCGG | 0.06
CCGCCUAGCACUGCCAAUGCCGGUCCCAAGCCCGGAUAAAAGUGGAGCGGGCGG | 0.05
CCGCCUAGCACUGCCAAUGCCGGUCCCAAGCCCGAAUAAAAGUGGAGGGGGCGG | 0.4
CCGCCUAGCACUGCCAAUGCCGGUCCCAAGCCCGCAUAAAAGUGGAGGGGGCGG | 0.16
CCGCCUAGCACUGCCAAUGCCGGUCCCAAGCCCGUAUAAAAGUGGAGGGGGCGG | 0.35
CCGCCUAGCACUGCCAAUGCCGGUCCCAAGCCCGGAUAAAAGUGGAGGGGACGG | 0.22
CCGCCUAGCACUGCCAAUGCCGGUCCCAAGCCCGGAUAAAAGUGGAGGGGUCGG | 0.11
CCGCCUAGCACUGCCAAUGCCGGUCCCAAGCCCGGAUAAAAGUGGAGGGGCCGG | 0.08
CCGCCUAGCACUGCCAAUGCCGGUCCCAAGCCCGGAUAAAACUGGAGGGGGCGG | 0.12
CCGCCUAGCACUGCCAAUGCCGGUCCCAAGCCCGGAUAAAAUUGGAGGGGGCGG | 0.04
CCGCCUAGCACUGCCAAUGCCGGUCCCAAGCCCGGAUAAAAAUGGAGGGGGCGG | 0.14
CCGCCUAGCACUGCCAAUGCCGGUCCCAAGCCCGGAUAAAAGUGGAGGGCGCGG | 0.27
CCGCCUAGCACUGCCAAUGCCGGUCCCAAGCCCGGAUAAAAGUGGAGGGAGCGG | 0.53
CCGCCUAGCACUGCCAAUGCCGGUCCCAAGCCCGGAUAAAAGUGGAGGGUGCGG | 0.43
CCGCCUAGCACUGCCAAUGCCGGUCCCAAGCCCGGAUAAAAGUGGAGGGGGCGC | 0.21
CCGCCUAGCACUGCCAAUGCCGGUCCCAAGCCCGGAUAAAAGUGGAGGGGGCGU | 0.32
CCGCCUAGCACUGCCAAUGCCGGUCCCAAGCCCGGAUAAAAGUGGAGGGGGCGA | 0.27
